Most compounds without a hit are left out; they make up all but 3.5% or so of the library.
MrgX1 ag: activates human MrgX1 receptor signaling. Q96LB2. MrgX1-HEK293 cells, Fluo-4 calcium fluorescence, agonist mode; active compounds read high. B-score at 10 µM. actives 0.44% (n = 310,000). AID 588627;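 active means calcium response B-score plate-corrected fluorescence ratio at least 3 library SD, with starting fluorescence B-score inside 5 SD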
Target sequence (Q96LB2 whole entry, looked up): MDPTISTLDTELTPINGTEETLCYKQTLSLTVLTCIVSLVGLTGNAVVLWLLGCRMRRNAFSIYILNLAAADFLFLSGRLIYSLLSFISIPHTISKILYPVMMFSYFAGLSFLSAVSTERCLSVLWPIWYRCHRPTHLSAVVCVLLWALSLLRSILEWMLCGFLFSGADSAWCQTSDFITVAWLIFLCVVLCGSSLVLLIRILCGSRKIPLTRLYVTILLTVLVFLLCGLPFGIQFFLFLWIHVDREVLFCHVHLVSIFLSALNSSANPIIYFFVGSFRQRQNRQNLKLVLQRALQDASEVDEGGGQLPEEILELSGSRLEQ
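System: HEK293 cells stably expressing human MrgX1 receptor; Dosing: test compound in the initial addition of three; Schedule: overnight plating, then 30 min 37 °C plus 30 min room-temperature dye loading; Detection: kinetic calcium dye fluorescence, Fluo-4 NW; Controls: per-plate positive and negative controls for Z′ factor.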
RGS4 pot: RGS4 potentiation or activation | HEK293 M3R/inducible RGS4, carbachol calcium flux Fluo4; active compounds read low | AID 463111 | actives 0.92% (n = 310,000) | B-score at 10 µM;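 active means B-score of the integrated calcium signal more than 4 SD below the library mean, with starting fluorescence not abnormally high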;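 further: negative B-score means reduced calcium response which marks RGS4 activation or potentiation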
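Material: M3R-expressing HEK293 line, RGS4 induced by doxycycline | Schedule: Overnight RGS4 induction, 30 min dye load 37 °C, 20 min compound RT | Measured by: Fluo4 fluorescence kinetic imaging of calcium | Read-out: Integrated calcium ratio converted to B score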
MrgX1 antagonist: human MrgX1 receptor antagonism, primary screen | Q96LB2 | MRGX1-HEK293 calcium flux, Fluo-4, BAM8-22 antagonism; active compounds read low | B-score at 10 µM | actives 1.3% (n = 310,000);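 active means calcium-response B-score plate-corrected more than 3 library SD below zero, starting fluorescence within 5 deviations, no agonist response on first addition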;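 further: peak minus trough fluorescence over baseline after final BAM8-22 challenge near maximal dose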
MrgX1 allo act: human MrgX1 positive allosteric modulation, primary screen; Q96LB2; B-score at 10 µM; actives 0.63% (n = 310,000); MrgX1-HEK293, Fluo-4 calcium flux, FDSS; active compounds read high;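 active means plate-corrected calcium response at least 3 library SD above typical, normal starting fluorescence, not activating the receptor alone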;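 further: compound read alongside a low EC10 to EC30 dose of BAM8-22 agonist; peak minus trough fluorescence over baseline measured at the second addition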
RGS4 inh: inhibitors of human RGS4; actives 0.45% (n = 310,000); B-score at 10 µM; HEK293 M3R/RGS4 inducible, Fluo-4 calcium flux; active compounds read high; triggered by carbachol at its EC20;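 active means B-score, a plate-corrected calcium signal, over three deviations above library mean, with baseline fluorescence within five deviations of library mean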;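 further: RGS4 expression induced by doxycycline in cells with stable M3 receptor; B-score is computed from the integrated fluorescence ratio over baseline after carbachol; higher B-score means a larger calcium signal and so more RGS4 inhibition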
Target sequence (P49798 whole entry, looked up): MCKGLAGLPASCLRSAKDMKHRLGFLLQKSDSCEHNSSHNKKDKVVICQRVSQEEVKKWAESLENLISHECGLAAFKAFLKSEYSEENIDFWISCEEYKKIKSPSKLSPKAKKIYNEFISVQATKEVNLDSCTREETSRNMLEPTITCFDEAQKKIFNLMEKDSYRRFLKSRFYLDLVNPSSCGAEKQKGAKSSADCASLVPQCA
Numbers without * were called inactive; i = inactive; . = not tested or not shown.

SMILES	MrgX1 ag	RGS4 pot	MrgX1 antagonist	MrgX1 allo act	RGS4 inh
CNc1oc(-c2ccccc2F)nc1S(=O)(=O)c1ccc(C)cc1	i	i	i	i	i
Cc1ccc(C)c(N2N=C(C(=O)OCc3nnc(-c4ccccc4)o3)CCC2=O)c1	i	i	i	i	i
NC(=S)N/N=C1\CC(n2nnn(-c3cccc(Cl)c3)c2=S)C2COC1O2 (centres undefined)	i	i	i	i	i
CCOC(=O)C1CCCN(S(=O)(=O)c2ccc(S(=O)(=O)N3CCCC3)cc2)C1 (centres undefined)	i	i	-5.3*	i	i
CCOC(=O)[C@@H]1[C@H]2COc3cc(OC)ccc3[C@H]2N2C(=O)N(c3ccc(C(F)(F)F)cc3)C(=O)[C@@]12C	i	i	i	i	i
C=CCn1c(SCc2csc(-c3ccc(C)cc3)n2)nnc1-c1ccccc1OC	i	i	-6*	i	i
O=C(NC1CCCCC1)C(c1ccc(F)cc1)N(CCc1ccccc1)C(=O)CN1C(=O)c2ccccc2S1(=O)=O (centres undefined)	i	i	-8.9*	i	i
OCC[C@@H]1C[C@@H](O)[C@H](O)[C@]2(CCCCO2)O1	i	i	i	i	i
CCC(Sc1nc(N)c(NC(=O)c2ccc(Br)o2)c(=O)[nH]1)C(=O)O (centres undefined)	i	i	i	i	i
CC[n+]1c(/C=C/Nc2ccccc2)oc2ccccc21	i	i	i	i	i
CCCCSc1nc2sc3c(c2c(=O)n1-c1ccccc1)CCN(C)C3	i	-7.3*	i	i	i
Cc1ccc(OCC(=O)N/N=C2\CC(=O)CC(C)(C)C2)c(Br)c1	i	i	i	i	i
CC[N+](C)(CC)CCOC(=O)C(O)(c1ccccc1)C1CCCCC1 (centres undefined)	i	i	i	i	i
Cc1ccc(S(=O)(=O)NC(C)C(=O)NC2CCCCCC2)cc1 (centres undefined)	i	-7.2*	i	i	i
Cc1ccc(S(=O)(=O)Nc2ccc(=O)n(Cc3ccc(Cl)c(Cl)c3)c2)cc1	i	i	i	i	i
O=C1OC(N2C(=O)CC[C@H]2C(=O)Nc2ccc(Br)cc2F)c2ccccc21 (some centres undefined)	i	i	i	i	i
Cc1ccc(S(=O)(=O)NC(=O)c2ccc(-c3ccc(-c4ccccc4)cc3)o2)c(C)c1	i	-9.1*	i	i	i
CCCCCOc1ccc(N2C(=O)CC(N(O)c3ccccc3)C2=O)cc1 (centres undefined)	i	i	i	i	i
CCn1c(O)c(/C=N/N=C/c2ccccc2)c2ccc(C3=NNC(=O)CC3)cc21	i	i	-4.8*	i	i
O=C(Nc1ccccc1N1CCOCC1)c1cccnc1Cl	i	i	i	i	i
CCCCNc1c(-c2ccc(-c3ccc(C(C)=O)cc3)c(OC)c2)nc2cnccn12	i	-11*	i	i	i
O=c1ccc2cc3c4c(c2o1)CCCN4CCC3	i	-7.4*	i	i	i
COc1ccc(C2=NN(c3nc(-c4ccc(CNC(C)=O)cc4)cs3)C(c3ccco3)C2)cc1 (centres undefined)	i	i	i	i	i
Cc1ccc(CNC(=O)Cc2ccc(-n3cccc3)cc2)cc1	i	i	i	i	i
COc1cc(/C=C2/SC(=S)N(CC3CCCO3)C2=O)ccc1O (centres undefined)	i	i	-8.6*	i	i
SMILES	MrgX1 ag	RGS4 pot	MrgX1 antagonist	MrgX1 allo act	RGS4 inh
CCc1ccc(NC(=O)c2ccccc2Br)cc1	i	i	i	i	i
COc1ccc2nc(NC(=O)/C=C/c3ccc4c(c3)OCO4)sc2c1	i	i	-6.3*	i	i
COc1cc(/C=N/NC(=O)NC23CC4CC(CC(C4)C2)C3)ccc1OCC(N)=O	i	-8.1*	i	i	i
CNC(=O)c1ccc(-c2sc3nc(N4CCOCC4)c4c(c3c2N)CCCC4)o1	i	i	i	12*	i
CCCc1cc(=O)[nH]c(SCc2cc(Cl)ccc2OC(F)F)n1	i	i	i	i	i
CCOc1ccc(CC(=O)Nc2cc(=O)n(C)c(=O)n2C)cc1	i	i	i	i	i
CCCCCOc1ccc(NC(=O)C(=O)NCC2CCCN2CC)cc1 (centres undefined)	i	i	-7*	i	i
COCCNC(=O)c1ccc2c3n(nc2c1)-c1ccc(C)cc1CO3	i	i	i	i	i
COCCCNC(=O)c1cc2c(=O)n3cc(C)ccc3nc2nc1NCC1CCCO1 (centres undefined)	i	i	-7.6*	i	i
CC(=O)Nc1ccc(Nc2ccc3c4c(cc(=O)n3C)-c3ccccc3C(=O)c24)cc1	i	i	i	i	i
CN(C)c1ccc(/C=C(\C#N)C(=O)Nc2nc3c(s2)CCN(Cc2ccccc2)C3)cc1	50*	i	i	i	i
CCC(=O)N(CCC1(c2ccccc2OC)CCOC(C(C)C)C1)Cc1ccco1 (centres undefined)	i	i	i	i	i
CCc1ccc(OCC(=O)NNC(=O)Cc2ccc(S(=O)(=O)N3CCOCC3)s2)cc1	i	i	-6.9*	i	i
Cc1c(NC(=O)c2cc(-c3cccs3)nc3ccccc23)c(=O)n(-c2ccccc2)n1C	i	i	i	i	i
CN(Cc1c(C(=O)N/N=C/c2cc(F)ccc2F)nnn1-c1nonc1N)C1CCCCC1	i	i	i	i	i
Cc1n[nH]c(C)c1N=Nc1cc(Cl)ccc1Cl	i	i	-5.4*	i	i
Nc1ccc(N=Nc2ccccc2)c2cccnc12	i	i	i	i	5*
CC(C)CC(=O)C1=C(O)C(=O)N(Cc2ccccc2)C1c1ccccc1 (centres undefined)	i	i	i	12*	i
O=C(O)C1=CC[C@@H](c2ccc(Cl)cc2)N(S(=O)(=O)c2ccc(Cl)cc2)[C@H]1c1ccc(F)cc1	i	.	i	8.3*	.
O=C(NCc1ccco1)C1CCCN1C(=O)Nc1ccccc1 (centres undefined)	i	i	i	i	i
NNC(=O)c1ccc(CN2CCCCC2)o1	i	i	i	i	i
O=C(c1ccc(Cl)nc1)c1cccs1	i	i	i	i	i
O=C(OCC(=O)N1CCN(c2ccccc2)CC1)c1ccc(O)cc1O	i	i	i	i	i
O=C(ON=C1CCN(S(=O)(=O)c2ccccc2)CC1)c1ccc(F)cc1	i	i	-6.1*	i	i
